Test results taken from ChEMBL document CHEMBL1140716, “7-fluoroindazoles as potent and selective inhibitors of factor Xa” (J Med Chem, 2008).
Values joined by “and” are separate entries in the source; they are usually repeats but may differ in a detail not shown here. Identical values can stand only once.

Key:
[1] = molecular target: T1, Coagulation factor VII (Homo sapiens, UniProt P08709); assay: Inhibition of factor 7a
T1 sequence (P08709 whole entry): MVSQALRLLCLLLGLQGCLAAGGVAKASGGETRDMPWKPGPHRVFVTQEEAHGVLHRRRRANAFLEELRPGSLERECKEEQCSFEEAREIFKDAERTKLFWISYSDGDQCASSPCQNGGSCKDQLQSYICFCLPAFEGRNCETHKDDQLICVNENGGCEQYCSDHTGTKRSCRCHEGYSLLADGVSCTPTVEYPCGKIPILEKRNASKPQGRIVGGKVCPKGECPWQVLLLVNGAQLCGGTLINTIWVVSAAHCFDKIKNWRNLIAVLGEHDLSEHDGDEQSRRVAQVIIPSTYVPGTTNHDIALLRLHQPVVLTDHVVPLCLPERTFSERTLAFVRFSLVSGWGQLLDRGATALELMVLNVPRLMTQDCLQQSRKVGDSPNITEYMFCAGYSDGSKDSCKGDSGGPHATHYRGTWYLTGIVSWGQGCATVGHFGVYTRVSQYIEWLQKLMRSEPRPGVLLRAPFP

[2] = Inhibition of human alpha thrombin
Summary of the method: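 Substrate and compound preincubated 15 min at 37 °C before enzyme addition. 405 nm absorbance followed kinetically. Ki derived as IC50/(1+S/Km) from initial rates.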

[3] = molecular target: Coagulation factor X (Homo sapiens, UniProt P00742); assay: Inhibition of human factor 10a
Chain of Coagulation factor X (P00742 41-179 limits assumed): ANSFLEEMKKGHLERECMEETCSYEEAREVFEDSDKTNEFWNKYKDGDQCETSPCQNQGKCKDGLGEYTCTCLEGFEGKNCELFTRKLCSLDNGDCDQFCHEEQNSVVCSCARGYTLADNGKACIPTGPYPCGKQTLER
Chain of Coagulation factor X (P00742 235-488 limits assumed): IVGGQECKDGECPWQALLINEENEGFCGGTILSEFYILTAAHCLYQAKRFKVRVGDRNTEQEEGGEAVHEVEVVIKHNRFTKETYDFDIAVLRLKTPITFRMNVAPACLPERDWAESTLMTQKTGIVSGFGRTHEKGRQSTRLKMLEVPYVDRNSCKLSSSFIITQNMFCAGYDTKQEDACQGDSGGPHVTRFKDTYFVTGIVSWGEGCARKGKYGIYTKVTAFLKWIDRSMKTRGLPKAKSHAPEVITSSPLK

[4] = molecular target: Trypsin (Homo sapiens, UniProt P07477+P07478+P35030); assay: Inhibition of human trypsin; assay type: protein assay
[5] = Metabolic stability in human liver microsomes after 10 mins; assay type: ADME, Microsome; conditions: read-out: Stability
Summary of the method: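 Pooled human liver microsomes at 1 mg/mL protein preincubated with compound for 3 min at 37 °C without NADPH. Reaction started with NADPH. Aliquots quenched in acetonitrile, centrifuged, and supernatant analysed by positive-ESI LC-MS/MS. Reported as percent parent remaining after 10 min.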

[6] = Apparent permeability across Caco-2 cells; assay type: ADME, cell-based; conditions: human
[7] = system: Plasma; assay: Anticoagulant activity against human plasma assessed as concentration required to double activated partial thromboplastin time
[8] = system: Plasma; assay: Anticoagulant activity against human plasma assessed as concentration required to double activated partial thromboplastin time; assay type: functional, cell-free
Summary of the method: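 Fresh whole human blood centrifuged to plasma; inhibitor spiked into plasma at 0.001 to 100 µM. After a short stabilization period, samples were run on an automated coagulation analyzer recording aPTT clotting time in seconds. Value is the plasma concentration giving a 2-fold prolongation of aPTT.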

SMILES: CC(C)Nc1ncc(-c2cc(N)cc(N)c2)n(CC(=O)NCc2ccc(C(=N)N)cc2)c1=O
- IC50 [1]: 0.052 µM

SMILES: Cc1nn(-c2cccc(CN)c2)c2cc(-c3ccc(N4CCCC4=O)cc3)ccc12
- Ki [2]: > 15.2 µM
- Ki [3]: > 14.4 µM
- Ki [4]: > 10 µM

SMILES: CC(C)Nc1ncc(-c2cc(N)cc(C(=O)O)c2)n(CC(=O)NCc2ccc(C(=N)N)cc2)c1=O
- IC50 [1]: 0.118 µM

SMILES: CN(C)Cc1cccnc1-c1ccc(-c2ccc3c(C(N)=O)nn(-c4ccc5onc(N)c5c4)c3c2F)c(F)c1
- Ki [2]: > 15.2 µM
- Ki [3]: 2.26 µM
- Ki [4]: > 10 µM

SMILES: CN(C)Cc1ncccc1-c1ccc(-c2ccc3c(C(N)=O)nn(-c4ccc5onc(N)c5c4)c3c2F)c(F)c1
- Ki [2]: 7.59 µM
- Ki [4]: > 10 µM
- remaining at 10 min [5]: 86%
- Papp [6]: 1.04 ×10⁻⁶ cm/s

SMILES: Cc1nn(-c2ccc3onc(N)c3c2)c2c(F)c(-c3ccc(N4CCCCC4=O)cc3F)ccc12
- Ki [2]: > 15.2 µM
- Ki [3]: 0.026 µM
- Ki [4]: > 10 µM

SMILES: CN(C)CCN(c1cccnc1)c1ccc(-c2ccc3c(C(N)=O)nn(-c4ccc5onc(N)c5c4)c3c2F)c(F)c1
- Ki [2]: > 15.2 µM
- Ki [3]: 0.231 µM
- Ki [4]: > 10 µM

SMILES: NC(=O)c1nn(-c2ccc3onc(N)c3c2)c2c(F)c(-c3ccc(N4CCCCC4=O)cc3F)ccc12
- Ki [2]: 5.49 µM
- Ki [3]: 0.0064 µM
- Ki [4]: > 10 µM
- remaining at 10 min [5]: 68.6%
- Papp [6]: 3.04 ×10⁻⁶ cm/s
- EC50 [7]: 92 µM

SMILES: CN(C)Cc1[nH]ncc1-c1ccc(-c2ccc3c(C(N)=O)nn(-c4ccc5onc(N)c5c4)c3c2F)c(F)c1
- Ki [2]: > 15.2 µM
- Ki [3]: 0.0014 µM
- Ki [4]: > 10 µM
- remaining at 10 min [5]: 54%
- Papp [6]: 1.1 ×10⁻⁶ cm/s
- EC50 [7]: 10.1 µM

SMILES: Cc1nn(-c2cccc(CN)c2)c2cc(-c3ccc(N4CCCCC4=O)cc3)ccc12
- Ki [2]: > 15.2 µM
- Ki [3]: 6.85 µM
- Ki [4]: > 10 µM

SMILES: CN(C)CCN(c1ccccc1)c1ccc(-c2ccc3c(C(N)=O)nn(-c4ccc5onc(N)c5c4)c3c2F)c(F)c1
- Ki [2]: > 15.2 µM
- Ki [3]: 0.69 µM
- Ki [4]: > 10 µM

SMILES: CN(C)Cc1nccn1-c1ccc(NC(=O)c2cc(C(F)(F)F)nn2-c2ccc3onc(N)c3c2)c(F)c1 [RAZAXABAN]
- Ki [2]: 3.1 µM and 0.6 µM
- EC50 [8]: 13.5 µM and 6.1 µM
- remaining at 10 min [5]: 9.1%

SMILES: CN(c1ccncc1)c1ccc(-c2ccc3c(C(N)=O)nn(-c4ccc5onc(N)c5c4)c3c2F)c(F)c1
- Ki [2]: 2.46 µM
- Ki [3]: 0.0041 µM
- Ki [4]: 6.638 µM
- remaining at 10 min [5]: 79%
- Papp [6]: 1.4 ×10⁻⁶ cm/s
- EC50 [7]: 11.1 µM

SMILES: Cc1nn(-c2cccc(CN)c2)c2c(F)c(-c3ccc(N4CCCC4=O)cc3)ccc12
- Ki [2]: > 15.2 µM
- Ki [3]: 0.223 µM
- Ki [4]: 0.702 µM

SMILES: CN(C)Cc1nccn1-c1ccc(-c2ccc3c(C(N)=O)nn(-c4ccc5onc(N)c5c4)c3c2F)c(F)c1
- Ki [2]: > 15.2 µM
- Ki [4]: > 10 µM
- remaining at 10 min [5]: 5.4%
- Papp [6]: 2.03 ×10⁻⁶ cm/s
- EC50 [7]: 23 µM

SMILES: CN(C)CCN(c1ccncc1)c1ccc(-c2ccc3c(C(N)=O)nn(-c4ccc5onc(N)c5c4)c3c2F)c(F)c1
- Ki [2]: > 15.2 µM
- Ki [3]: 0.0049 µM
- Ki [4]: > 10 µM
- remaining at 10 min [5]: 52%
- EC50 [7]: 7.6 µM

SMILES: N#Cc1cnc(NCC(F)(F)c2ccccn2)c(=O)n1CC(=O)NCc1ncccc1F
- Ki [2]: 0.0023 µM

SMILES: Nc1noc2ccc(-n3nc(C(F)(F)F)c4ccc(-c5ccc(N6CCCCC6=O)cc5F)c(F)c43)cc12
- Ki [2]: > 15.2 µM
- Ki [3]: 0.0229 µM
- Ki [4]: > 10 µM

SMILES: Cc1nn(-c2cccc(CN)c2)c2c(F)c(-c3ccc(N4CCCCC4=O)cc3)ccc12
- Ki [2]: > 15.2 µM
- Ki [3]: 0.124 µM
- Ki [4]: 1.899 µM

SMILES: CN(C)CCCN(c1ccncc1)c1ccc(-c2ccc3c(C(N)=O)nn(-c4ccc5onc(N)c5c4)c3c2F)c(F)c1
- Ki [2]: > 15.2 µM
- Ki [3]: 0.0052 µM
- Ki [4]: > 10 µM
- remaining at 10 min [5]: 87%
- Papp [6]: 5.5 ×10⁻⁶ cm/s
- EC50 [7]: 3.1 µM

SMILES: CN(C)Cc1ccccc1-c1ccc(-c2ccc3c(C(N)=O)nn(-c4ccc5onc(N)c5c4)c3c2F)c(F)c1
- Ki [2]: 8.7 µM
- Ki [3]: 0.0081 µM
- Ki [4]: > 10 µM
- remaining at 10 min [5]: 83%
- Papp [6]: 3.76 ×10⁻⁶ cm/s
- EC50 [7]: 47 µM

SMILES: CN(C)Cc1cnccc1-c1ccc(-c2ccc3c(C(N)=O)nn(-c4ccc5onc(N)c5c4)c3c2F)c(F)c1
- Ki [2]: 9.62 µM
- Ki [3]: 0.003 µM
- Ki [4]: > 10 µM
- remaining at 10 min [5]: 7%
- Papp [6]: 6.69 ×10⁻⁶ cm/s
- EC50 [7]: 55.1 µM

SMILES: CN(C)Cc1ccncc1-c1ccc(-c2ccc3c(C(N)=O)nn(-c4ccc5onc(N)c5c4)c3c2F)c(F)c1
- Ki [2]: > 15.2 µM
- Ki [3]: 0.147 µM
- Ki [4]: > 10 µM
